# Compound activity: PubChem, The Scripps Research Institute Molecular Screening Center
# Rows were chosen to be rich in hits. Some 1.9% of all compounds tested hit in one or more screens of this group.
# ASAP1 GAP inh: blocks human ASAP1-stimulated Arf1 GTP hydrolysis; Q9ULH1; GDP FP detection; inhibition, % at 16.5 µM; 0.19% of 360,000 active; in the data active means inhibition above about 25%;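 further: 0% = vehicle with enzyme and substrate and 100% = no enzyme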
# PLC-beta3 inh: inhibitors of human phospholipase C beta3; Q01970; Purified PLC-beta3, fluorogenic substrate, fluorescence; inhibition, % at 12.2 µM; 0.18% of 370,000 active; AID 720704; in the data active means inhibition above about 11%;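 further: 0% = median of compound wells on plate and 100% = full blocker control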
# sPLA2-III inh: Inhibits HGIII-sPLA2 liposome hydrolysis, primary screen; Q9NZ20; QFRET BODIPY PC-A2 liposome hydrolysis, fluorescence; inhibition, % at 12.2 µM; 0.56% of 370,000 active;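 active means inhibition above mean plus 3 SD of compounds lying within the high and low control bounds, cut at about 19% in these data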;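 further: 0% = median of test compound wells and 100% = no enzyme DMSO wells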
# ARFGAP1 inh: inhibitors of rat ARFGAP1. Q62848. Arfgap1-stimulated ARF1 GTP hydrolysis, GDP FP detection. inhibition, % at 16.5 µM. 0.26% of 360,000 active;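 active means inhibition above a per-plate limit, mean inhibition of low control wells plus 3 SD, cut at about 25% in these data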;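 further: 0% = DMSO wells with enzyme and 100% = wells lacking Arfgap1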
#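 Assay system: Rat Arfgap1 GAP domain (His6, aa 1-136), purified enzyme | Buffer or medium: HEPES 25 mM pH 7.5, NaCl 150 mM, MgCl2, DTT | Schedule: GTP hydrolysis reaction 2 h at 25 °C | Signal: FP of antibody-bound GDP Alexa 633 tracer, ex 620/em 688 nm | Measure: Percent inhibition of Arfgap1-stimulated GTP hydrolysis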
# PLCg1 inh: PLC-gamma1 (human) inhibition, primary screen. purified PLC-gamma1, fluorogenic substrate, fluorescence. AID 720700. 0.84% of 370,000 active. P19174. inhibition, % at 12.2 µM; in the data active means inhibition above about 9.5%
# ARFGAP1 inh conf: rat ARFGAP1 inhibition, confirmed; shares compounds with ARFGAP1 inh; ARFGAP1-stimulated ARF1 GTP hydrolysis, GDP tracer FP; inhibition, % at 16.5 µM; 30% of 890 active;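 active means average inhibition over triplicates above the hit cutoff set in the earlier primary screen, cut at about 25% in these data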;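 further: 0% = Arfgap1 plus ARF1-GTP with DMSO and 100% = wells lacking Arfgap1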
# The depositor's hits bear a star; i = inactive; · = not tested or not shown.
SMILES,ASAP1 GAP inh,PLC-beta3 inh,sPLA2-III inh,ARFGAP1 inh,PLCg1 inh,ARFGAP1 inh conf
CC(C)C[C@H](NC(=O)c1nc[nH]c1C(=O)N[C@@H](CC(C)C)C(=O)OCc1ccccc1)C(=O)OCc1ccccc1,4.3,3.7,-10.9,9.7,2.2,·
COc1ccc(N2C(=O)c3ccccc3C2O)cc1 (stereo not given),-11.9,-4.8,8.1,5.2,-6.1,·
Cc1cc(C)c(S(=O)(=O)Nc2ccc(O)cc2)c(C)c1,8.8,-1.1,-23.2,8.3,-1.5,·
COC(=O)C1=C(C)OC(N)=C(C#N)C1C1CCCCC1 (stereo not given),2.9,2.1,-6.5,26.3*,1.7,0.1
CCOC(=O)C(=NC1CCCCC1)NNc1cccc(C(F)(F)F)c1,0.8,-7.9,16.9,6.3,-5.1,·
O=C(NCc1ccccc1)c1cc(C2CCCCN2C(=O)OCCF)on1 (stereo not given),-13.1,3.8,-6.0,24.8*,-2.8,3.1
COc1cc([N+](=O)[O-])ccc1NC(=O)COC(=O)c1ccc(NC(N)=O)cc1,14.4,-13.2,4.0,29.1*,1.7,19.7
COCCN1Cc2cc(C(=O)OC)c3c(c2C1=O)c1cc(OC)ccc1n3C(=O)c1ccccc1,-4.1,-60.2,1.3,-7.4,-39.4,·
CC1CCN(CCNC(=O)c2ccc(NC(=O)C3CCCO3)cc2)CC1 (stereo not given),2.5,0.3,6.9,-2.8,1.8,·
COc1ccc(Cl)cc1NC(=O)c1nnn(CC(=O)Nc2ccc3c(c2)OCO3)c1N,17.5,-6.0,1.6,94.5*,-3.1,132.5*
COC(=O)C1CN(C2CCCC2)CCS(=O)(=O)N1Cc1cn(Cc2ccc(Cl)cc2)nn1 (stereo not given),·,1.6,-2.7,·,0.0,·
CN(C)C(=O)NCCCC#Cc1ccccc1,·,2.4,8.5,·,-1.2,·
O=C(OCCN1CCN(C2CN(Cc3cn(Cc4ccc([N+](=O)[O-])cc4)nn3)S(=O)(=O)C2)CC1)c1cc2ccccc2o1 (stereo not given),·,2.0,2.2,·,0.8,·
O=C(Nc1ccccc1)OCCN1C(=O)CCC12CCC(c1ccccc1)CC2 (stereo not given),·,-0.4,-3.2,·,3.8,·
COc1ccc(C(=O)Nc2ccc(N3CCCC3)cc2)cc1,9.6,-7.1,17.5,24.8*,-10.4,87.0*
Cc1nc(-c2cccc(S(=O)(=O)N3CC(C)CC(C)C3)c2)cs1 (stereo not given),-10.7,-0.1,4.2,26.5*,0.8,2.4
COc1ccc(-n2c(SCC(=O)Nc3nccs3)nc3sc4c(c3c2=O)CCN(C)C4)cc1,9.1,-61.0,-10.4,25.1*,-50.9,27.1*
CCOc1ccccc1NC(=O)C(OC(=O)c1ccccc1)c1ccccc1 (stereo not given),-5.3,2.0,-7.7,7.8,2.1,·
CCOc1ccc(C(=O)N(CN2CCCC2=O)c2cccc(Cl)c2)cc1,-6.7,-7.6,0.5,37.5*,1.4,-1.1
COc1cc2cc(C(=O)NC(C)c3cccc4ccccc34)c(N)nc2cc1OC (stereo not given),19.3,i,2.5,25.3*,i,7.1
O=C(CNC(=S)N(Cc1ccccc1)Cc1cccnc1)NC1CC1,15.7,5.3,-1.7,12.4,-0.3,·
O=C(O)CCCn1cc(NC(=O)COc2ccc(F)cc2)cn1,5.7,-4.2,1.4,12.9,1.0,·
CC(=O)n1cc(/C=N/NC(=O)c2ccc(Cl)cc2)c2ccccc21,2.5,-47.4,3.2,26.8*,-29.1,-2.0
CC(=O)c1ccc(N/N=C(/C(N)=O)C2=NC(C)(C)Cc3ccccc32)cc1,10.5,5.0,0.7,8.0,8.5,·
O=C1C(Cl)=C(Nc2ccccc2)C(=O)c2ccccc21,1.4,-0.7,5.0,2.3,6.8,·
SMILES,ASAP1 GAP inh,PLC-beta3 inh,sPLA2-III inh,ARFGAP1 inh,PLCg1 inh,ARFGAP1 inh conf
Nc1ccc2c(c1)Cc1cc(Cl)c(Cl)cc1-2,8.6,-8.4,17.7,16.2,-7.4,·
CCCOc1ccc(/C=N/Nc2ccccc2[N+](=O)[O-])c(O)c1,0.2,0.5,6.7,13.3,2.2,·
CC(=O)c1c(C)nc(Nc2nc3ccccc3s2)nc1C,-9.8,-4.2,8.6,25.1*,2.1,-0.8
O=C(C1CCN(c2cncnc2)CC1)N1CCCC1,·,-3.8,5.2,·,-3.2,·
O=C(C[n+]1ccccc1)N/N=C/c1ccccc1[N+](=O)[O-],0.5,5.9,0.8,2.4,1.7,·
CC[C@H](CO)Oc1cc(NCc2cccc(N)c2)c2ncn(C(C)C)c2c1,3.2,-33.0,11.9,27.4*,-32.0,2.7
Cc1ccc(/C=C(\CCC(=O)O)c2nc3ccccc3s2)cc1[N+](=O)[O-],17.7,-3.6,-25.3,31.5*,-3.1,39.2*
O=C(CSc1nc2c(c(=O)n1-c1ccc(Br)cc1)SCC2)NCc1ccco1,-3.0,1.4,13.1,29.3*,-1.1,-2.7
O=C(NNc1nc2c(F)cc(F)cc2s1)C1COc2ccccc2O1 (stereo not given),14.1,-6.5,4.5,-0.7,-0.9,·
CN(C)S(=O)(=O)N1CCC(Oc2cccc(C(=O)NC3CCCCC3)c2)CC1,-17.0,-5.4,6.1,2.5,0.2,·
COc1cccc(-c2nnc3sc(-c4ccccn4)nn23)c1,23.5,-14.2,0.3,41.1*,-5.0,45.2*
Cc1ccc(-n2c(SCc3cccc(F)c3)nc3ccccc3c2=O)cc1,·,-3.1,7.8,·,-3.0,·
COc1ccccc1N1CCN(C(=O)c2cc3n(n2)C(C(F)(F)F)CC(c2ccco2)N3)CC1 (stereo not given),0.3,-2.4,-12.4,29.9*,-0.8,-3.4
CC(=O)N1CCc2c1cccc2S(=O)(=O)NC(CC(C)C)C(=O)Nc1ccc(Cl)c(Cl)c1 (stereo not given),·,-1.0,-28.1,·,0.1,·
Oc1ccc(/C=N/Nc2cccc3cccnc23)c(O)c1,3.2,-18.6,-3.2,50.6*,-15.2,16.0
CCC1(C(=O)c2ccccc2)C2c3cc(Br)ccc3OC(=O)C21C(=O)N1CCOCC1 (stereo not given),-8.8,3.7,-16.0,-1.4,3.1,·
CCOC(=O)c1cnn(-c2nc(-c3ccccc3)cs2)c1C(F)(F)F,2.1,-100.1,-4.2,-3.2,-72.2,·
COc1ccc(NC(=O)Cn2nnc(C(=O)Nc3ccc(F)c(Cl)c3)c2N)cc1,10.9,-10.2,-1.1,27.3*,-1.4,35.9*
COc1cccc(-c2csc(N3CCN(C(=O)Nc4ccc(Cl)cc4)CC3)n2)c1,3.0,-4.7,-0.5,28.1*,-1.9,5.8
C/C(=N/NC(=O)c1ccc2c(c1)OCO2)c1cccc([N+](=O)[O-])c1,-6.7,-8.8,-3.6,-15.5,-0.1,·
C=CCn1c2ccccc2c2nnc(SCCCn3c(=O)[nH]c4ccccc43)nc21,-12.1,-25.3,-32.0,40.1*,-11.0,5.1
COc1cc(/C=N/Nc2nc3ccccc3s2)ccc1OC(=O)c1ccccc1F,-1.3,-1.2,6.3,25.4*,-6.1,17.9
COc1ccc(S(=O)(=O)NCc2cccnc2)cc1NC(=O)c1ccc(Cl)cc1,3.4,1.2,-1.9,25.0*,-4.3,1.3
CC1Cc2ccccc2N1C(=O)CN1CCC(n2nnc3cc(C(F)(F)F)ccc32)CC1 (stereo not given),3.5,-2.0,3.4,27.9*,1.3,7.8
